According to ChEMBL document CHEMBL4152324 (Eur J Med Chem, 2018):
The source made the active and inactive calls. No cut-off for these calls is given here.

Legend:
[1] = target: T1, NAD-dependent protein deacetylase sirtuin-2 (Homo sapiens, UniProt Q8IXJ6); test: Inhibition of recombinant His-tagged SIRT2 (56 to 356 residues) (unknown origin) expressed in Escherichia coli Transetta(DE3) using AcIQF as substrate preincubated for 30 mins followed by substrate and NAD+ addition measured after 2 hrs by fluorescence assay
T1 sequence (Q8IXJ6 whole entry): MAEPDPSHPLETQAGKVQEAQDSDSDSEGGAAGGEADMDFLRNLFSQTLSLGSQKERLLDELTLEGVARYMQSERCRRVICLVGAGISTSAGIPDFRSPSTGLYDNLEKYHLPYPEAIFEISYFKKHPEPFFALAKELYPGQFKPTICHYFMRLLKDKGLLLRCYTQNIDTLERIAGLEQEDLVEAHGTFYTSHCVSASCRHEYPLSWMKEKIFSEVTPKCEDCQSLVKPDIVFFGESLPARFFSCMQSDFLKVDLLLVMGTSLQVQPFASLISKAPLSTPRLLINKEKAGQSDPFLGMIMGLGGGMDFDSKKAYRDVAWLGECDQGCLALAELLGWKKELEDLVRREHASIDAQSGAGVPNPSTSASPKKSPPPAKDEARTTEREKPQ

NCI-H441 [2] = test: Antiproliferative activity against human NCI-H441 cells assessed as reduction in EdU incorporation at 30 uM after 48 hrs by DAPI staining based fluorescence microscopic method; format: functional, cell-based
How it was run: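 Cells in 96-well plates treated with DMSO vehicle or compound (30 μM) for 48 h. Proliferation measured by EdU incorporation kit per manufacturer. EdU and DAPI nuclear fluorescence imaged on a high-content reader.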

NCI-H441 [3] = test: Induction of apoptosis in human NCI-H441 cells assessed as necrotic cells at 30 uM after 48 hrs by Annexin V-FITC/propidium iodide staining based flow cytometry (reference value: 1.79%); format: functional
NCI-H441 [4] = test: Anti-invasive activity against human NCI-H441 cells at 30 uM after 48 hrs by crystal violet staining based transwell assay; format: functional, cell-based
How it was run: (§1)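 H441 cells in serum-free RPMI1640 seeded at 5 × 10⁴/100 μL into Matrigel-precoated insert upper chambers, with DMSO vehicle or compound in serum-free medium above. Lower chambers held RPMI1640 complete medium. After 48 h, invaded cells fixed with methanol and stained with 0.05% crystal violet (w/v).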

NCI-H441 [5] = test: Induction of apoptosis in human NCI-H441 cells assessed as early apoptotic cells at 30 uM after 48 hrs by Annexin V-FITC/propidium iodide staining based flow cytometry (reference value: 2.47%); format: functional
NCI-H441 [6] = test: Anticlonogenic activity against human NCI-H441 cells at 10 to 30 uM after 2 weeks by crystal violet staining based assay; format: functional, cell-based
How it was run: (§2)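 Cells seeded at 5,000 per well in six-well plates and exposed to DMSO vehicle or compound for 2 weeks, with agents replaced every 3 days. Cells then fixed with methanol and stained with 0.05% crystal violet (w/v).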

NCI-H441 [7] = test: Antiproliferative activity against human NCI-H441 cells after 72 hrs by MTT assay; format: functional, cell-based; conditions: NCI-H441, 72 h
How it was run: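 Cells in 96-well plates given DMSO vehicle or a range of compound concentrations for 72 h. MTT reagent (5 mg/mL stock) added, then 4 h at 37 °C. Formazan dissolved overnight in 20% acidified SDS (w/v), absorbance read at 570 nm. IC50 taken from the viability profile.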

NCI-H441 [8] = test: Induction of apoptosis in human NCI-H441 cells assessed as live cells at 30 uM after 48 hrs by Annexin V-FITC/propidium iodide staining based flow cytometry (reference value: 88.5%); format: functional
NCI-H441 [9] = test: Induction of apoptosis in human NCI-H441 cells assessed as late apoptotic cells at 30 uM after 48 hrs by Annexin V-FITC/propidium iodide staining based flow cytometry (reference value: 7.25%); format: functional
NCI-H441 [10] = test: Antimigratory activity against human NCI-H441 cells assessed as reduction in wound closure at 30 uM after 24 hrs by light microscopic method; format: functional, cell-based
How it was run: (§3)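 Confluent monolayers in 12-well plates were scratched with a sterile pipette tip, then treated with DMSO vehicle or compound for 24 h. Wounds photographed by digital camera on a light microscope.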

NCI-H441 [11] = test: Anti-invasive activity against human NCI-H441 cells after 48 hrs by crystal violet staining based transwell assay; format: functional, cell-based; how it was run: as §1
[12] = target: T2, NAD-dependent protein deacetylase sirtuin-2 (Homo sapiens) (UniProt Q8IXJ6); test: Inhibition of SIRT2 in human NCI-H441 cells assessed as increase in acetylated alpha-tubulin level after 72 hrs by Western blot analysis; format: cell-based
T2 sequence (whole entry): T1 sequence (Q8IXJ6 whole entry)
How it was run: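 H441 cells (ATCC, passaged <6 months after resuscitation) exposed to compound for 72 h. Whole-cell lysates separated by SDS-PAGE, transferred to PVDF and probed with anti-Ac-α-tubulin and anti-α-tubulin (1:1,000), then HRP secondaries (1:5,000) with ECL detection. Ac-α-tubulin normalized to α-tubulin, expressed relative to untreated control set to 1.0.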

NCI-H441 [13] = test: Anticlonogenic activity against human NCI-H441 cells at 3 to 30 uM after 2 weeks by crystal violet staining based assay; format: functional, cell-based; how it was run: as §2
NCI-H441 [14] = test: Antimigratory activity against human NCI-H441 cells assessed as reduction in wound closure at 10 to 30 uM after 24 hrs by light microscopic method; format: functional, cell-based; how it was run: as §3

Row | SMILES | IC50 ([1]; read-out: IC50) [µM] | also measured
1 | CNC(=S)NCCC(=O)Nc1ccc(OCc2cccc(NC(=O)CSc3nc(C)cc(C)n3)c2)cc1 | 11.7 | 
2 | Cc1cc(C)nc(SCC(=O)Nc2cccc(COc3cccc(NC(=O)c4cnn(C)c4)c3)c2)n1 | 93.7 | Activity (NCI-H441 [2]): inactive; Activity (NCI-H441 [3]): 2.21%; Activity (NCI-H441 [4]): inactive; Activity (NCI-H441 [5]): 2.61%; Activity (NCI-H441 [6]): inactive; IC50 (NCI-H441 [7]): > 100 µM; Activity (NCI-H441 [8]): 87.8%; Activity (NCI-H441 [9]): 7.39%; Activity (NCI-H441 [10]): inactive
3 | Cc1cc(C)nc(SCC(=O)Nc2cccc(COc3ccc(NC(=O)CCN)cc3)c2)n1 | 300 | 
4 | CC(C)n1ncnc1SCC(=O)Nc1cccc(COc2ccc(NC(=O)c3cccs3)cc2)c1 | 270 | 
5 | Cc1cc(C)nc(SCC(=O)Nc2cccc(COc3ccc(NC(=O)c4cccs4)cc3)c2)n1 | 3.41 | 
6 | Cc1cc(C)nc(SCC(=O)Nc2cccc(COc3ccc(NC(=O)CCCNC(=O)OC(C)(C)C)cc3)c2)n1 | > 300 | 
7 | Cc1cc(C)nc(SCC(=O)Nc2cccc(COc3ccc(NC(=O)C4CCCN4C(=O)OC(C)(C)C)cc3)c2)n1 (centres undefined) | 76.1 | 
8 | Cc1cc(C)nc(SCC(=O)Nc2cccc(COc3ccc(NC(=O)C4CCCN4)cc3)c2)n1 (centres undefined) | 41.3 | 
9 | O=C(CSc1nc[nH]n1)Nc1cccc(COc2ccc(NC(=O)c3cccs3)cc2)c1 | > 300 | 
10 | Cc1cc(C)nc(SCC(=O)Nc2cccc(COc3ccc(NC(=O)CCCN[C@@H]4CCCC[C@H]4O)cc3)c2)n1 | 175 | 
11 | Cc1cc(C)cc(OCC(=O)Nc2cccc(COc3ccc(NC(=O)c4cccs4)cc3)c2)c1 | > 300 | 
12 | Cn1nnnc1SCC(=O)Nc1cccc(COc2ccc(NC(=O)c3cccs3)cc2)c1 | 44.5 | 
13 | Cc1cc(C)nc(SCC(=O)Nc2cccc(COc3ccc(NC(=O)C4CCOCC4)cc3)c2)n1 | 1.32 | 
14 | Cc1cc(C)nc(SCC(=O)Nc2cccc(COc3cccc(NC(=O)C4CCCN4C(=O)OC(C)(C)C)c3)c2)n1 (centres undefined) | 15.2 | 
15 | COc1cccc(SCC(=O)Nc2cccc(COc3ccc(NC(=O)c4cccs4)cc3)c2)c1 | > 300 | 
16 | CC(=O)NCC(=O)Nc1ccc(OCc2cccc(NC(=O)CSc3nc(C)cc(C)n3)c2)cc1 | > 300 | 
17 | Cc1cccc(SCC(=O)Nc2cccc(COc3ccc(NC(=O)c4cccs4)cc3)c2)c1 | > 300 | 
18 | Cc1cc(C)nc(SCC(=O)Nc2cccc(COc3ccc(NC(=O)c4ccccn4)cc3)c2)n1 | 29.4 | 
19 | CC(C)n1cnc(SCC(=O)Nc2cccc(COc3ccc(NC(=O)c4cccs4)cc3)c2)n1 | 142 | 
20 | Cn1cc(C(=O)Nc2ccc(OCc3cccc(NC(=O)COc4cccc5ccccc45)c3)cc2)cn1 | > 300 | 

Row | SMILES | IC50 ([1]; read-out: IC50) [µM] | also measured
21 | Cc1cc(C)nc(SCC(=O)Nc2cccc(COc3ccc(NC(=O)CCNC(=O)OC(C)(C)C)cc3)c2)n1 | 300 | 
22 | Cc1cc(C)nc(SCC(=O)Nc2cccc(COc3cccc(NC(=O)c4ccccn4)c3)c2)n1 | > 300 | 
23 | Cc1cc(C)nc(SCC(=O)Nc2cccc(COc3ccc(NC(=O)CCN[C@@H]4CCCC[C@H]4O)cc3)c2)n1 | > 300 | 
24 | Cn1cc(C(=O)Nc2ccc(OCc3cccc(NC(=O)CSc4nnc5ccccn45)c3)cc2)cn1 | > 300 | 
25 | Cc1cc(C)nc(SCC(=O)Nc2cccc(COc3ccc(NC(=O)CNC(=O)OCc4ccccc4)cc3)c2)n1 | > 300 | 
26 | CCOCC(=O)Nc1ccc(OCc2cccc(NC(=O)CSc3nc(C)cc(C)n3)c2)cc1 | 110 | 
27 | Cc1cc(C)nc(SCC(=O)Nc2cccc(COc3cccc(NC(=O)c4ccco4)c3)c2)n1 | 123 | 
28 | Cc1cc(C)nc(SCC(=O)Nc2cccc(COc3cccc(NC(=O)C4CCCN4)c3)c2)n1 (centres undefined) | 142 | 
29 | Cc1cc(C)nc(SCC(=O)Nc2cccc(COc3cccc(NC(=O)C4CCOCC4)c3)c2)n1 | 169 | 
30 | Cc1cc(C)nc(SCC(=O)Nc2cccc(COc3cccc(NC(=O)c4cccs4)c3)c2)n1 | 128 | 
31 | Cc1cc(C)nc(SCC(=O)Nc2cccc(COc3ccccc3)c2)n1 | 25.9 | IC50 ([1]; read-out: pIC50 (converted)): 26.3 µM
32 | C/C=C/C(=O)Nc1ccc(OCc2cccc(NC(=O)CSc3nc(C)cc(C)n3)c2)cc1 | 89.3 | 
33 | Cc1cc(C)nc(SCC(=O)Nc2cccc(COc3ccc(NC(=O)CCCN)cc3)c2)n1 | 70.6 | 
34 | CNC(=S)NCCCC(=O)Nc1ccc(OCc2cccc(NC(=O)CSc3nc(C)cc(C)n3)c2)cc1 | 9.56 | 
35 | Cc1cc(C)nc(SCC(=O)Nc2cccc(COc3ccc(NC(=O)OC(C)(C)C)cc3)c2)n1 | 100 | 
36 | O=C(COc1cccc2ccccc12)Nc1cccc(COc2ccc(NC(=O)c3cccs3)cc2)c1 | > 300 | 
37 | O=C(CSc1nnc2ccccn12)Nc1cccc(COc2ccc(NC(=O)c3cccs3)cc2)c1 | > 300 | 
38 | Cc1cc(C)nc(SCC(=O)Nc2cccc(COc3ccc(NC(=O)c4cnn(C)c4)cc3)c2)n1 | 0.815 | Activity (NCI-H441 [2]): Active; Activity (NCI-H441 [3]): 2.26%; Activity (NCI-H441 [11]): Dose-dependent effect; Activity (NCI-H441 [5]): 2.69%; inhibition [12]: Dose-dependent effect; IC50 (NCI-H441 [7]): 3.93 µM; Activity (NCI-H441 [8]): 87.8%; Activity (NCI-H441 [13]): Active; Activity (NCI-H441 [9]): 7.22%; Activity (NCI-H441 [14]): Active
39 | Cc1cc(C)nc(SCC(=O)Nc2cccc(COc3ccc(NC(=O)c4ccco4)cc3)c2)n1 | 3.1 | 
